Results taken from ChEMBL document CHEMBL2407036, “Flow Synthesis and Biological Studies of an Analgesic Adamantane Derivative That Inhibits P2X7-Evoked Glutamate Release” (ACS Med Chem Lett, 2013).
pIC50: −log10 of the molar value. Activity calls are given as the source filed them.

Legend:
Rattus norvegicus [1] = assay: Antinociceptive activity against carrageenan-induced hyperalgesia in rat assessed as paw pressure at 3 mg/kg, po measured after 90 mins (reference value: 34.8 +/- 3.1 g); assay type: functional
In short: (§1)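 Rats received intraplantar carrageenan before oral dosing. Paw-pressure withdrawal threshold (g) was measured before treatment and at 15, 30, 60 and 90 min after it. Carrageenan-injected rats given vehicle served as reference, with saline-injected rats as a further control.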

Mus musculus [2] = assay: Analgesic activity in Swiss albino mouse assessed as inhibition of acetic acid-induced abdominal contraction at 3 mg/kg, po measured after 30 mins; assay type: functional, organism-based; design: dose 3 mg/kg; settings: Abdominal cavity
In short: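 Writhing was induced in Swiss albino mice with 0.6% acetic acid. Drugs were given p.o. 30 min before the test. Writhes were counted at 30 and 60 min and compared with vehicle-treated controls.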

Rattus norvegicus [3] = assay: Antinociceptive activity against carrageenan-induced paw edema in rat assessed as paw edema volume at 3 mg/kg, po measured after 30 mins (reference value: 2.71+/- 0.08 ml); assay type: functional
[4] = molecular target: T1, P2X purinoceptor 7 (Rattus norvegicus) (UniProt Q64663); settings: Brain, 50 uM
T1 sequence (whole entry): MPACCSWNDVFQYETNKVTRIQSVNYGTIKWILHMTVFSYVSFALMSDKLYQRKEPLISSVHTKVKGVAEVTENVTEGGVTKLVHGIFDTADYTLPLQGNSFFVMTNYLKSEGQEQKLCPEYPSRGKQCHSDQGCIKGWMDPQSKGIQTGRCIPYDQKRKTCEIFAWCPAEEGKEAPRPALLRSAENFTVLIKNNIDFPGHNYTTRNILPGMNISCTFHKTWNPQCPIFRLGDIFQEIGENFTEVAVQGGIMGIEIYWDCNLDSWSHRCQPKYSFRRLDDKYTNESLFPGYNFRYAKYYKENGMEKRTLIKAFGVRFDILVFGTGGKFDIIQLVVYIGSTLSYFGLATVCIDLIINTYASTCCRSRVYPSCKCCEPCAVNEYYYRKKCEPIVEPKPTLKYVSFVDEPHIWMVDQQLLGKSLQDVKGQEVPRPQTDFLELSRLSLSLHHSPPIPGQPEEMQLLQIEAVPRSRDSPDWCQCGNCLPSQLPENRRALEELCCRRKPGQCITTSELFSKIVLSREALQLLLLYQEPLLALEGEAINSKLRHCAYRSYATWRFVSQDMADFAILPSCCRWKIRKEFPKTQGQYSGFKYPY

Rattus norvegicus [5] = assay: Antinociceptive activity against carrageenan-induced hyperalgesia in rat assessed as paw pressure at 10 mg/kg, po measured after 15 mins (reference value: 32.8 +/- 2.9 g); assay type: functional; in short: as §1
Rattus norvegicus [6] = assay: Antinociceptive activity against carrageenan-induced hyperalgesia in rat assessed as paw pressure at 20 mg/kg, po measured after 30 mins (reference value: 30.6 +/- 3.2 g); assay type: functional; in short: as §1
Rattus norvegicus [7] = assay: Antinociceptive activity against carrageenan-induced hyperalgesia in rat assessed as paw pressure at 3 mg/kg, po measured after 30 mins (reference value: 30.6 +/- 3.2 g); assay type: functional; in short: as §1
Rattus norvegicus [8] = assay: Antinociceptive activity against carrageenan-induced hyperalgesia in rat assessed as paw pressure at 20 mg/kg, po measured after 15 mins (reference value: 32.8 +/- 2.9 g); assay type: functional; in short: as §1
Mus musculus [9] = assay: Analgesic activity in Swiss albino mouse assessed as inhibition of acetic acid-induced abdominal contraction at 10 mg/kg, po measured after 30 mins in presence of naxolone; assay type: functional, organism-based; design: dose 10 mg/kg; settings: Abdominal cavity
Rattus norvegicus [10] = assay: Antinociceptive activity against carrageenan-induced paw edema in rat assessed as paw edema volume at 10 mg/kg, po measured after 30 mins (reference value: 2.71+/- 0.08 ml); assay type: functional
[11] = molecular target: T1, P2X purinoceptor 7 (Rattus norvegicus); settings: Brain, 50 uM; remark: listed apart in the source
Rattus norvegicus [12] = assay: Antinociceptive activity against carrageenan-induced hyperalgesia in rat assessed as paw pressure at 3 mg/kg, po measured after 15 mins (reference value: 32.8 +/- 2.9 g); assay type: functional; in short: as §1
[13] = molecular target: T1, P2X purinoceptor 7 (Rattus norvegicus); settings: Brain, 50 uM; remark: listed apart in the source
Rattus norvegicus [14] = assay: Antinociceptive activity against carrageenan-induced hyperalgesia in rat assessed as paw pressure at 10 mg/kg, po measured after 90 mins (reference value: 34.8 +/- 3.1 g); assay type: functional; in short: as §1
P2X purinoceptor 7 = molecular target: T2, P2X purinoceptor 7 (Rattus norvegicus, UniProt Q64663); assay: Antagonist activity at P2X7 in Sprague-Dawley rat synaptosome assessed as inhibition of BzATP-induced [3H]D-aspartate efflux compound preincubated for 8 mins by liquid scintillation counting; design: species or system Brain
T2 sequence (Q64663 whole entry): T1 sequence (whole entry)
In short: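 Purified rat cerebrocortical synaptosomes loaded with [3H]D-aspartate and superfused. 100 μM BzATP added for 120 s. Compound added 8 min before BzATP. Ca2+-free conditions used medium with 0.5 mM EGTA, added 18 min before BzATP. Log concentration–response for inhibition of evoked efflux. Mean ± SEM of 3−12 independent experiments in triplicate.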

[15] = molecular target: T3, Prostaglandin G/H synthase 2 (Homo sapiens) (UniProt P35354); assay: Inhibition of COX-2 (unknown origin)
T3 sequence (whole entry): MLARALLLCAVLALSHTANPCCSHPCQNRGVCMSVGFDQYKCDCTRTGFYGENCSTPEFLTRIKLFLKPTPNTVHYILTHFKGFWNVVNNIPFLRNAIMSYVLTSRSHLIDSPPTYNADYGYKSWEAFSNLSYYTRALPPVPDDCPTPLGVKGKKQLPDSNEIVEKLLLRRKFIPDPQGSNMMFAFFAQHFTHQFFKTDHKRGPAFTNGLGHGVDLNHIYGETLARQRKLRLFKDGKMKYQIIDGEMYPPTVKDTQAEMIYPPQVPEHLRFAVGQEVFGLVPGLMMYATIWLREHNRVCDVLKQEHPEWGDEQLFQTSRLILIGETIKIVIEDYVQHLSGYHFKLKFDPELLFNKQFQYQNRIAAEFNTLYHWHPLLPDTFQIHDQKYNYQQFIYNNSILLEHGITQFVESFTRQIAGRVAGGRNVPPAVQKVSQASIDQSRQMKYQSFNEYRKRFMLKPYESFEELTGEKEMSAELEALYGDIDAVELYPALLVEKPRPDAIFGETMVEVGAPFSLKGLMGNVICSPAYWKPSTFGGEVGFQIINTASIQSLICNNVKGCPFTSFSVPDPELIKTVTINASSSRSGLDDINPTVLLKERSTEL

Rattus norvegicus [16] = assay: Antinociceptive activity against carrageenan-induced hyperalgesia in rat assessed as paw pressure at 20 mg/kg, po measured after 90 mins (reference value: 34.8 +/- 3.1 g); assay type: functional; in short: as §1
Rattus norvegicus [17] = assay: Antinociceptive activity against carrageenan-induced hyperalgesia in rat assessed as paw pressure at 10 mg/kg, po measured after 30 mins (reference value: 30.6 +/- 3.2 g); assay type: functional; in short: as §1
Rattus norvegicus [18] = assay: Antinociceptive activity against carrageenan-induced hyperalgesia in rat assessed as paw pressure at 3 mg/kg, po measured after 60 mins (reference value: 31.8 +/- 2.2 g); assay type: functional; in short: as §1
[19] = molecular target: Prostaglandin G/H synthase 1 (Homo sapiens) (UniProt P23219); assay: Inhibition of COX-1 (unknown origin)
Rattus norvegicus [20] = species on record: Rattus norvegicus; assay: Inhibition of K+ depolarization-induced [3H]D-aspartate efflux in Sprague-Dawley rat synaptosome preincubated at 50 uM for 8 mins by liquid scintillation counting; assay type: functional, tissue-based; settings: Brain
In short: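 Purified rat cerebrocortical synaptosomes were loaded with [3H]D-aspartate and superfused. Compound was added 8 min before K+ depolarization, which was applied as KCl for 120 s during superfusion. Evoked tritium efflux was measured. Data are mean ± SEM of 3–12 independent experiments in triplicate.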

Rattus norvegicus [21] = assay: Antinociceptive activity against carrageenan-induced paw edema in rat assessed as paw edema volume at 20 mg/kg, po measured after 30 mins (reference value: 2.71+/- 0.08 ml); assay type: functional
Rattus norvegicus [22] = assay: Antinociceptive activity against carrageenan-induced hyperalgesia in rat assessed as paw pressure at 10 mg/kg, po measured after 60 mins (reference value: 31.8 +/- 2.2 g); assay type: functional; in short: as §1
Rattus norvegicus [23] = assay: Antinociceptive activity against carrageenan-induced hyperalgesia in rat assessed as paw pressure at 20 mg/kg, po measured after 60 mins (reference value: 31.8 +/- 2.2 g); assay type: functional; in short: as §1
Mus musculus [24] = assay: Analgesic activity in Swiss albino mouse assessed as inhibition of acetic acid-induced abdominal contraction at 10 mg/kg, po measured after 30 mins in presence of SR-141716A; assay type: functional, organism-based; design: dose 10 mg/kg; settings: Abdominal cavity
Mus musculus [25] = assay: Analgesic activity in Swiss albino mouse assessed as inhibition of acetic acid-induced abdominal contraction at 20 to 60 mg/kg, po measured after 30 mins; assay type: functional, organism-based; settings: Abdominal cavity

Prostaglandin G/H synthase 1 (Homo sapiens), sequence (P23219 whole entry): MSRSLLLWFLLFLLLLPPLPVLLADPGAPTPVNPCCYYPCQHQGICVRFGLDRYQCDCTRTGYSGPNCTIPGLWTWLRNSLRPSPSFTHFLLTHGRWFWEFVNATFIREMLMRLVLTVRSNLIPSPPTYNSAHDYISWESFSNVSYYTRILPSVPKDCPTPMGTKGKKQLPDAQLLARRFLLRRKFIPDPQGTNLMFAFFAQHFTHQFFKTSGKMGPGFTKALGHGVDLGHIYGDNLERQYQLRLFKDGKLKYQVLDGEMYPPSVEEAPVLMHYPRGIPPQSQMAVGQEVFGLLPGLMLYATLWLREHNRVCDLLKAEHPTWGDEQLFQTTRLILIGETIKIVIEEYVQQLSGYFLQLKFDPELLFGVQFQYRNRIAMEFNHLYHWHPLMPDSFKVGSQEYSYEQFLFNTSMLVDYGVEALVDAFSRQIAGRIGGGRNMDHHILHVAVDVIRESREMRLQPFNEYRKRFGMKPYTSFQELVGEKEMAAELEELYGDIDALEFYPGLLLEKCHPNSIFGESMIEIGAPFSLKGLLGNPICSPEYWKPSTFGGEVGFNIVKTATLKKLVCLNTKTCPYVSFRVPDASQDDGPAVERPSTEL

O=C(NC1(C(=O)NC2CC2)C2CC3CC(C2)CC1C3)c1ccccc1 (stereo unspecified)
Activity (Rattus norvegicus [1]): 36.9 g | inhibition (Mus musculus [2]): Active | Activity (Rattus norvegicus [3]): 2.53 mL | inhibition [4]: inactive | Activity (Rattus norvegicus [5]): 44.2 g | Activity (Rattus norvegicus [6]): 53.9 g | Activity (Rattus norvegicus [7]): 40.8 g | Activity (Rattus norvegicus [8]): 48.4 g | inhibition (Mus musculus [9]): Active | Activity (Rattus norvegicus [10]): 2.06 mL | inhibition [11]: Active | Activity (Rattus norvegicus [12]): 39.1 g | inhibition [13]: inactive | Activity (Rattus norvegicus [14]): 38.2 g | pIC50 (P2X purinoceptor 7): 5.11 | inhibition [15]: inactive | Activity (Rattus norvegicus [16]): 33.6 g | Activity (Rattus norvegicus [17]): 52.7 g | Activity (Rattus norvegicus [18]): 35.6 g | inhibition [19]: inactive | inhibition (Rattus norvegicus [20]): inactive | Activity (Rattus norvegicus [21]): 2.1 mL | Activity (Rattus norvegicus [22]): 43.4 g | Activity (Rattus norvegicus [23]): 48.3 g | inhibition (Mus musculus [24]): Active

O=C(NC1(C(=O)NCCc2ccccc2)C2CC3CC(C2)CC1C3)c1ccccc1 (stereo unspecified)
inhibition (Mus musculus [25]): inactive
